According to ChEMBL document CHEMBL1134657, “Inhibition of cancer cell growth by ruthenium(II) arene complexes” (J Med Chem, 2001):

These substances were tested on A2780 (assay: Concentration required to inhibit 50% growth of A2780 human ovarian cancer cells.).
Assay type: functional, cell-based
Procedure, shortened: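 A2780 cells kept at 37 °C, 5% CO2, seeded at 1 × 10^4 cells per well, grown 72 h, then exposed for 24 h to complexes freshly dissolved in deionized water and diluted in RPMI to final 0.1, 1, 10 and 100 µM, in duplicate. Drug medium removed, cells washed with PBS, regrown in fresh medium and counted on day 7 by Coulter counter.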

Substance | IC50
CARBOPLATIN | 6 µM
CISPLATIN | 0.5 µM
[(nu6-C6H5C6H5)RuCl(N-ethylethylenediamine)]PF6 | 6 µM
[(nu6-C6H5CO2CH3)RuCl(ethylenediamine)]PF6 | 55 µM
[(nu6-C6H6)RuCl(ethylenediamine)]PF6 | 17 µM
[(nu6-C6H6)RuI(ethylenediamine)]PF6 | 20 µM
[(nu6-p-cymene)RuBr(CH3CN)2]PF6 | > 150 µM
[(nu6-p-cymene)RuCl2(isonicotinamide)] | > 150 µM
[(nu6-p-cymene)RuCl(ethylenediamine)]PF6 | 9 µM
[(nu6-p-cymene)RuI(ethylenediamine)]PF6 | 8 µM
